Experiment [1] deals with Vero. Briefly: (§1) Compound was tested for antiviral activity against Herpes simplex virus-1 (Strain F) in vero cells by plaque reduction assay. The experiment is classed as functional. The note with it: Chlorocebus sabaeus, read-out: ED50 (the source's name). Background: In a plaque reduction assay, fewer plaques than in the control indicate reduced infectivity or spread.
Experiment [2] has as its system Vero. Briefly: (§2) Compound was tested for antiviral activity against Herpes simplex virus-2 (Strain G) in vero cells by plaque reduction assay. The settings on record: Chlorocebus sabaeus, read-out: ED50 (the source's name). The experiment is classed as functional.
The subject of experiment [3] is Vero. The description is as §1. The experiment is classed as functional, Chlorocebus sabaeus.
Experiment [4] can be described thus: Theuraptic Index: ratio of ID 50 / ED 90 of compound against HSV 2. Type of experiment: functional. A digest of the protocol: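 Index computed as cytotoxic ID50 over antiviral ED90. Antiviral activity was measured against HSV-2 (strain G) by plaque-reduction assay in Vero cells. Cytotoxicity was measured in rapidly dividing Vero cells.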
The subject of experiment [5] is Vero. The description is as §2. The experiment is classed as functional, Chlorocebus sabaeus.
Experiment [6] can be described thus: Theuraptic Index: ratio of ID 50 / ED 90 of compound against HSV 1. Type of experiment: functional. A digest of the protocol:
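Index computed as cytotoxic ID50 over antiviral ED90. Antiviral activity was measured against HSV-1 (strain F) by plaque-reduction assay in Vero cells. Cytotoxicity was measured in rapidly dividing Vero cells.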

pEC50: −log10 of the molar value. Bounds are passed on as bounds.

Among the data in ChEMBL document CHEMBL1123204, “Nucleosides. 136. Synthesis and antiviral effects of several 1-(2-deoxy-2-fluoro-beta-D-arabinofuranosyl)-5-alkyluracils. Some structure-activity relationships” (J Med Chem, 1986) are EC50, ED90 and TI values, retold here.

As for `CCc1cn([C@@H]2O[C@H](CO)[C@@H](O)[C@@H]2F)c(=O)[nH]c1=O`, the pEC50 in the experiment with Vero [1] is 7.62; in the experiment with Vero [2] it was 6.62. Further, the results for the ED90 in the experiment with Vero [3] and in the experiment with Vero [5] were 0.26 µM and 0.96 µM, respectively. For the same molecule, the figures for the TI in experiment [4] and in experiment [6] were 1770 and 6540, respectively.

For the molecule `CCCCc1cn([C@@H]2O[C@H](CO)[C@@H](O)[C@@H]2F)c(=O)[nH]c1=O`, the pEC50 in the experiment on Vero [1] was 4.95; in the experiment on Vero [2], 4.80. The ED90 in the experiment with Vero [3] was found to be 76 µM; with Vero [5] it was 40.3 µM. Besides, the TI in experiment [4] was over 20; in experiment [6] it was over 11.

As for `CCCc1cn([C@@H]2O[C@H](CO)[C@@H](O)[C@@H]2F)c(=O)[nH]c1=O`, the pEC50 is 6.32 with Vero [1] and 6.05 in the experiment on Vero [2]. For the same molecule, the ED90 came to 4.27 µM with Vero [3] and 7.58 µM with Vero [5]. Further, the TI in experiment [4] was 310; in experiment [6] it was 551.

For the molecule `Cc1cn([C@@H]2O[C@H](CO)[C@@H](O)[C@@H]2F)c(=O)[nH]c1=O` [5-METHYL-2'-FLUOROARAURACIL], the pEC50 in the experiment with Vero [1] is 7.74; in the experiment on Vero [2] it was 7.64. Besides, the ED90 with Vero [3] came out at 0.047 µM; in the experiment on Vero [5], 0.09 µM. Also, the TI in experiment [4] turned out to be 31; in experiment [6], 59.

Regarding `CCC(C)c1cn([C@@H]2O[C@H](CO)[C@@H](O)[C@@H]2F)c(=O)[nH]c1=O` (some centres undefined), the pEC50 in the experiment with Vero [1] is 4.81; in the experiment with Vero [2] it was under 3.40. In addition, the results for the ED90 in the experiment with Vero [3] and in the experiment with Vero [5] were 305 µM and over 400 µM, respectively.

In the case of `CC(C)Cc1cn([C@@H]2O[C@H](CO)[C@@H](O)[C@@H]2F)c(=O)[nH]c1=O`, the pEC50 was 4.54 in the experiment on Vero [1] and 3.95 with Vero [2]. The ED90 with Vero [3] was found to be 92.7 µM; in the experiment on Vero [5], 422 µM.

Regarding `CC(C)c1cn([C@@H]2O[C@H](CO)[C@@H](O)[C@@H]2F)c(=O)[nH]c1=O`, the pEC50 in the experiment on Vero [1] was 6.00; with Vero [2] it was 4.89. The ED90 in the experiment with Vero [3] turned out to be 8.7 µM; in the experiment on Vero [5], 72.3 µM. For the same molecule, the figures for the TI in experiment [4] and in experiment [6] were over 11 and over 92, respectively.

With `C=CCc1cn([C@@H]2O[C@H](CO)[C@@H](O)[C@@H]2F)c(=O)[nH]c1=O`, the pEC50 in the experiment on Vero [1] is 5.48; with Vero [2] it was 5.22. For the same molecule, the values for the ED90 with Vero [3] and in the experiment with Vero [5] were 21.3 µM and 29.7 µM, respectively. For the same molecule, the TI in experiment [4] was found to be 52; in experiment [6] it was 73.
